# Where “and” joins values, the source holds several entries; their conditions need not be identical. Identical values can stand only once.
# Assays:
# [1] = system: patients with advanced solid malignancies; test: Exploratory graphical analysis of model assumptions; format: in vivo, human
# Summary of the method: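 Before modelling, first-dose paired data were plotted to check four assumptions: no drug effect on heart rate; a suitable HR correction (RR versus uncorrected QT, QTcF and QTcB); no hysteresis (mean ΔQTcF against concentration, joined in time order per dose); and linearity (loess smooth, linear regression, binned means). Sampling was at baseline, 1, 2, 6 and 24 h (escalation/expansion) or at baseline, 2 and 4–6 h (mutation cohorts).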
# [2] = system: patients with advanced solid malignancies; test: Categorical evaluation of QTc, PR and QRS intervals; format: in vivo, human; conditions: of 180 patients
# Summary of the method: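 Patients received single twice-daily-regimen doses of 80–800 mg, either continuous or intermittent. A 12-lead digital ECG was recorded after at least 10 min semi-supine rest. Triplicate tracings were taken about 5 min apart at each time point and averaged, then read centrally. Thresholds were QTc ≥450, ≥480 and ≥500 ms; ΔQTc ≥30 and ≥60 ms; PR ≥200 ms; and QRS ≥110 ms.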
# patients = conditions: available clinical data; cited from earlier work
# [3] = system: patients with advanced solid malignancies; format: in vivo, human; conditions: linear mixed-effects model parameter estimate
# Summary of the method: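 The model was a prespecified linear mixed-effects structure for placebo-free oncology trials. It regressed baseline-adjusted QTcF on plasma concentration, with random intercept and slope, plus a fixed effect for baseline QTcF centred on the overall baseline mean. Fitting used restricted maximum likelihood, assuming normal random effects and residuals. Only first-dose data were used (503 time-matched points, 180 patients). Fit was checked with goodness-of-fit plots.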
# [4] = Plasma pharmacokinetics of capivasertib; format: in vivo, human
structure (smiles),measurement,setting,value
"NC1(C(=O)N[C@@H](CCO)c2ccc(Cl)cc2)CCN(c2ncnc3[nH]ccc23)CC1 [capivasertib, 4‐amino‐N‐[(1S)‐1‐(4‐chlorophenyl)‐3‐hydroxypropyl]‐1‐(7H‐pyrrolo[2,3‐d]pyrimidin‐4‐yl)piperidine‐4‐carboxamide]",Time to maximum ΔQTcF,[1]; after administration of first dose,≤ 2 h
same,ΔHR (change in heart rate),"[1]; after first dose, small decrease at 1 hour, not dose-dependent",≤ 10 beats per minute
same,Time delay between concentration and ΔQTcF (hysteresis plots),[1]; in vivo,No evidence of a time‐delay
same,Patients with QRS ≥ 110 ms,[2]; doses from 80 mg to 800 mg,5.0%
same,Patients with QTcF ≥ 480 ms,[2]; single doses 80-800 mg,No patients
same,Patients with ΔQTcF ≥ 60 ms,[2]; single doses 80-800 mg,No patients
same,Reports of serious cardiac events or ECG changes,patients,"no reports of sudden death, torsades de pointes, seizures or electrocardiogram (ECG) changes that were considered serious"
same,ɛ Residual variability,[3],6.452 ms
same,η0 Random effect for intercept,[3],5.350 ms
same,θ0 Intercept,[3],-0.269 ms
same,θ1 Slope of capivasertib concentration vs ΔQTcF,[3],0.003 ms/(ng/mL) and 0.00337 ms/(ng/mL)
same,θ2 Impact of baseline QTcF on ΔQTcF,[3],−0.119
same,Drug accumulation,[4]; 4 days on/3 days off intermittent schedule,less than twofold
same,Time at which Cmax was reached after dosing,[4]; after first dose,approximately 2 hours
